Source: ChEMBL document CHEMBL3877264, “Quinolidene-rhodanine conjugates: Facile synthesis and biological evaluation” (Eur J Med Chem, 2017)
Values after ≈ are worked out from the molar mass of the structure shown.

What was measured:
[1] = Antifungal activity against Fusarium oxysporum NCIM 1332 by standard agar method; format: functional
Outline: (§1)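 MICs determined by standard agar method; DMSO as solvent control.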

Staphylococcus aureus = experiment: Growth inhibition of Staphylococcus aureus NCIM 2010 at 30 ug/ml measured after 12 hrs relative to control; format: functional; conditions: NCIM 2010, 12 h, read-out: GI
Outline: (§2)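 Bacteria grown in LB at 37 °C and 180 rpm to OD 1. Compounds added to wells, then 0.1% inoculum of 1 OD culture (620 nm). Growth read as OD at 620 nm after 8 h for gram-negative and after 12 h for gram-positive strains.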

Pseudomonas fluorescens = experiment: Antibacterial activity against Pseudomonas fluorescens NCIM 2036 measured after 8 hrs; format: functional; conditions: NCIM 2036, 8 h; outline: as §2
[2] = test system: Mycobacterium tuberculosis; experiment: Growth inhibition of Mycobacterium tuberculosis H37Ra ATCC 25177 at active stage at 6.25 ug/ml measured after 8 days by XTT dye based two fold dilution method relative to control; format: functional; conditions: H37Ra ATCC 25177, 192 h, read-out: GI
Outline: (§3)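 MTB H37Ra was grown in Dubos medium, then exposed in Mycobacterium pheli minimal medium (pH 6.6) to compounds dissolved in DMSO. The assay ended on day 8 (active) or day 12 (dormant). Viable cells were measured by XTT reduction menadione assay at 470 nm, blank-corrected, relative to vehicle control. Triplicates were expressed as mean ± SD. MIC came from dose-response curves.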

[3] = test system: Mycobacterium tuberculosis; experiment: Growth inhibition of Mycobacterium tuberculosis H37Ra ATCC 25177 at active stage at 1.56 ug/ml measured after 8 days by XTT dye based two fold dilution method relative to control; format: functional; conditions: H37Ra ATCC 25177, 192 h, read-out: GI; outline: as §3
[4] = test system: Mycobacterium tuberculosis; experiment: Growth inhibition of Mycobacterium tuberculosis H37Ra ATCC 25177 at dormant stage at 12.5 ug/ml measured after 12 days by XTT dye based two fold dilution method relative to control; format: functional; conditions: H37Ra ATCC 25177, 288 h, read-out: GI
[5] = test system: Mycobacterium tuberculosis; experiment: Growth inhibition of Mycobacterium bovis BCG ATCC 35743 at dormant stage at 1.56 ug/ml measured after 12 days by nitrate reductase dye based two fold dilution method relative to control; format: functional; conditions: BCG str. ATCC 35743, 288 h, read-out: GI
Outline: (§4)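 M. bovis BCG was grown in Dubos medium and assayed in Mycobacterium pheli minimal medium (pH 6.6), with compounds from DMSO stocks. Incubation lasted 8 days for active and 12 days for dormant cultures. Viability was read by nitrate reductase at 540 nm against cell-free blanks, with vehicle set as 100% growth. Primary screen was at 30, 10 and 3 µg/ml, in triplicate, mean ± SD. MIC was taken from dose-response curves.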

[6] = test system: Mycobacterium tuberculosis; experiment: Growth inhibition of Mycobacterium bovis BCG ATCC 35743 at active stage at 100 ug/ml measured after 8 days by nitrate reductase dye based two fold dilution method relative to control; format: functional; conditions: BCG str. ATCC 35743, 192 h, read-out: GI
[7] = test system: Mycobacterium tuberculosis; experiment: Growth inhibition of Mycobacterium bovis BCG ATCC 35743 at active stage at 12.5 ug/ml measured after 8 days by nitrate reductase dye based two fold dilution method relative to control; format: functional; conditions: BCG str. ATCC 35743, 192 h, read-out: GI
[8] = test system: Mycobacterium tuberculosis; experiment: Growth inhibition of Mycobacterium bovis BCG ATCC 35743 at active stage measured after 8 days by nitrate reductase dye based two fold dilution method; format: functional; conditions: BCG str. ATCC 35743, 192 h; outline: as §4
[9] = test system: Mycobacterium tuberculosis; experiment: Growth inhibition of Mycobacterium tuberculosis H37Ra ATCC 25177 at active stage measured after 8 days by XTT dye based two fold dilution method; format: functional; conditions: H37Ra ATCC 25177, 192 h; outline: as §3
Aspergillus flavus = experiment: Antifungal activity against Aspergillus flavus NCIM 539 by standard agar method; format: functional; outline: as §1
Aspergillus niger = experiment: Antifungal activity against Aspergillus niger NCIM 1196 by standard agar method; format: functional; outline: as §1
[10] = Antifungal activity against Cryptococcus neoformans NCIM 576 by standard agar method; format: functional; outline: as §1
[11] = Cytotoxicity against […]-differentiated human THP1 cells measured after 48 hrs by MTT assay; format: toxicity, cell-based, THP-1
Outline: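 MTT assay with 48 h compound exposure. THP-1 macrophages made by 24 h PMA treatment. Each concentration tested in triplicate in one experiment. % cytotoxicity = (control−test)/(control−blank)×100, with control = cells + DMSO and blank = medium without cells. IC50 from % survival versus concentration plots.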

[12] = Cytotoxicity against human A549 cells assessed as growth inhibition at 100 ug/ml measured after 48 hrs by MTT assay relative to control; format: toxicity, cell-based; conditions: read-out: GI
[13] = Cytotoxicity against human PANC1 cells measured after 48 hrs by MTT assay; format: toxicity, cell-based, PANC-1
[14] = Cytotoxicity against human HeLa cells measured after 48 hrs by MTT assay; format: toxicity, cell-based
[15] = Selectivity index, ratio of GI50 for HUVEC to MIC for Mycobacterium tuberculosis H37Ra ATCC 25177 at dormant stage
[16] = Selectivity index, ratio of GI50 for human PANC1 cells to MIC for Mycobacterium tuberculosis H37Ra ATCC 25177 at dormant stage; format: toxicity, cell-based, PANC-1; conditions: read-out: Selectivity Index
Outline: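 SI is the cell-line GI50 divided by the dormant-stage mycobacterial MIC. […] THP-1 macrophages were PMA-differentiated for 24 h.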

Row | Compound | MIC [1] | inhibition of growth at 30 µg/mL (Staphylococcus aureus) | MIC (Pseudomonas fluorescens) | inhibition of growth at 6.25 µg/mL [2] | inhibition of growth at 1.56 µg/mL [3] | inhibition of growth at 12.5 µg/mL [4] | inhibition of growth at 1.56 µg/mL [5] | inhibition of growth at 100 µg/mL [6] | inhibition of growth at 12.5 µg/mL [7] | IC50 [8] | IC90 [8] | IC50 [9] | IC90 [9] | MIC (Aspergillus flavus) | MIC (Aspergillus niger) | MIC [10] | GI50 at 48 h [11] | inhibition at 48 h, 100 ug/ml [12] | GI50 at 48 h [13] | GI50 at 48 h [14] | also measured
1 | O=C1NC(=S)S/C1=C\c1cc2cc(Cl)ccc2nc1Cl | 100 µg/mL (≈ 293 µM) | 101% | 2.8 µg/mL (≈ 8.21 µM) | 102% | 23.3% | 70.3% | 60.5% | 98.4% | 99.5% | 1 µg/mL (≈ 2.93 µM) | 1.7 µg/mL (≈ 4.98 µM) | 1.9 µg/mL (≈ 5.57 µM) | 3.8 µg/mL (≈ 11.1 µM) | 125 µg/mL (≈ 366 µM) | 150 µg/mL (≈ 440 µM) | 100 µg/mL (≈ 293 µM) | > 100 µg/mL | 26.9% | > 100 µg/mL | > 100 µg/mL | Selectivity Index [15]: 15.6; selectivity ratio [16]: 15.6
2 | COc1ccc2cc(/C=C3\SC(=S)NC3=O)c(Cl)nc2c1 | 50 µg/mL (≈ 148 µM) | -23.5% | > 30 µg/mL | 43.8% | -6.28% | 69.5% | -29.2% | 98.9% | 98.9% | 1.7 µg/mL (≈ 5.05 µM) | 2.9 µg/mL (≈ 8.61 µM) | 5.7 µg/mL (≈ 16.9 µM) | 21.1 µg/mL (≈ 62.6 µM) | 100 µg/mL (≈ 297 µM) | 75 µg/mL (≈ 223 µM) | 50 µg/mL (≈ 148 µM) | > 100 µg/mL | 27.6% | > 100 µg/mL | > 100 µg/mL | 
3 | O=C1NC(=S)S/C1=C\c1cc2cc(F)ccc2nc1Cl | 25 µg/mL (≈ 77 µM) | 101% | > 30 µg/mL | 96.2% | 31.9% | 87.3% | -2.98% | 97.7% | 98.3% | 2.4 µg/mL (≈ 7.39 µM) | 4.2 µg/mL (≈ 12.9 µM) |  |  | 12.5 µg/mL (≈ 38.5 µM) | 25 µg/mL (≈ 77 µM) | 25 µg/mL (≈ 77 µM) | > 100 µg/mL | 40% | > 100 µg/mL | > 100 µg/mL | Selectivity Index [15]: 5.6; selectivity ratio [16]: 5.6
4 | CCOc1ccc2nc(Cl)c(/C=C3\SC(=S)NC3=O)cc2c1 | 150 µg/mL (≈ 428 µM) | -29.8% | > 30 µg/mL | 104% | 28.7% | 101% | 75.5% | 96.8% | 98.2% |  |  | 1.9 µg/mL (≈ 5.42 µM) | 2.8 µg/mL (≈ 7.98 µM) | 50 µg/mL (≈ 143 µM) | 25 µg/mL (≈ 71.3 µM) | 50 µg/mL (≈ 143 µM) | > 100 µg/mL | 23.9% | > 100 µg/mL | > 100 µg/mL | Selectivity Index [15]: 28.6; selectivity ratio [16]: 28.6
5 | COc1ccc2nc(Cl)c(/C=C3\SC(=S)NC3=O)cc2c1 | 125 µg/mL (≈ 371 µM) | 103% | > 30 µg/mL | 55.2% | 23.1% | 72.7% | -28.8% | 86.3% | 96% | 3.7 µg/mL (≈ 11 µM) | 5 µg/mL (≈ 14.8 µM) | 6.9 µg/mL (≈ 20.5 µM) | 14.3 µg/mL (≈ 42.5 µM) | 100 µg/mL (≈ 297 µM) | 150 µg/mL (≈ 445 µM) | 100 µg/mL (≈ 297 µM) | > 100 µg/mL | 22.2% | > 100 µg/mL | > 100 µg/mL | Selectivity Index [15]: 20.8; selectivity ratio [16]: 20.8
6 | Cc1cccc2cc(/C=C3\SC(=S)NC3=O)c(Cl)nc12 | 200 µg/mL (≈ 623 µM) | 12.6% | > 30 µg/mL | 48.4% | 29.6% | 49.2% | -20.5% | 93.2% | 99.5% | 3.7 µg/mL (≈ 11.5 µM) | 6.5 µg/mL (≈ 20.3 µM) | 4.8 µg/mL (≈ 15 µM) | 18.2 µg/mL (≈ 56.7 µM) | 100 µg/mL (≈ 312 µM) | 150 µg/mL (≈ 468 µM) | 100 µg/mL (≈ 312 µM) | > 100 µg/mL | 32.9% | > 100 µg/mL | > 100 µg/mL | Selectivity Index [15]: 7.8; selectivity ratio [16]: 7.8
7 | O=C(O)CN1C(=O)/C(=C/c2cc3cc(F)ccc3nc2Cl)SC1=S | 25 µg/mL (≈ 65.3 µM) | -19% | > 30 µg/mL | 11.3% | -22.9% | 1.72% | 99.4% |  |  | > 30 µg/mL | > 30 µg/mL | > 30 µg/mL | > 30 µg/mL | 100 µg/mL (≈ 261 µM) | 25 µg/mL (≈ 65.3 µM) | 25 µg/mL (≈ 65.3 µM) | > 100 µg/mL | 33.7% | > 100 µg/mL | > 100 µg/mL | 
8 | Cc1cccc2cc(/C=C3\SC(=S)N(CC(=O)O)C3=O)c(Cl)nc12 | 175 µg/mL (≈ 462 µM) | 15.5% | > 30 µg/mL | 12.9% | -2.86% | 51% |  |  |  | > 30 µg/mL | > 30 µg/mL | 21.2 µg/mL (≈ 56 µM) | 27.3 µg/mL (≈ 72.1 µM) | 100 µg/mL (≈ 264 µM) | 200 µg/mL (≈ 528 µM) | 150 µg/mL (≈ 396 µM) | > 100 µg/mL | 15.6% | > 100 µg/mL | > 100 µg/mL | Selectivity Index [15]: 5; selectivity ratio [16]: 5
